Assays:
Canis familiaris [1] = species: Canis familiaris; assay: Compound was evaluated for oral ED50 for appetite suppression in dogs.; type: functional; details: Canis lupus familiaris
Summary of the method: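 ED50 for the 1-h food intake effect: five pairs of trained beagle dogs were randomly allocated to oral 5, 10, 15 or 20 mg/kg or to an undosed placebo pair. Treatments ran on successive days in a Latin Square design, and food was weighed 1 h into the feeding period.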

Canis familiaris [2] = assay: Compound was evaluated for mean reduction in food in take in dogs at 2 hour after dosing; type: functional, Canis lupus familiaris
Summary of the method: (§1)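 Mature beagle dogs were trained to a daily 4-h feeding period with free access to meat. Groups of three received oral drug in soft gelatin capsules 1 h before feeding, and controls received empty capsules. All dogs got placebo on days 1–2, then drug or placebo on days 3–5. Leftover food was weighed at 1 and 2 h. Per-dog % change was taken against the days 1–2 mean, then averaged over days 3–5 and per group.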

Canis familiaris [3] = assay: Compound was evaluated for mean reduction in food intake in dogs at 1 hour after dosing; type: functional, Canis lupus familiaris; summary of the method: as §1
Canis familiaris [4] = assay: Compound was evaluated for mean reduction in food intake in dogs at a dose 15 mg/kg at 2 hour after dosing for the first 3 days; type: functional, Canis lupus familiaris
Summary of the method: (§2)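 Chronic regime: three beagle dogs on a daily 4-h meat feeding period were given a daily oral dose for 3 weeks. Food intake was measured 2 h after dosing. The mean % reduction versus control intake was compared between the first 3 and the last 3 days of the test.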

Canis familiaris [5] = assay: Compound was evaluated for mean reduction in food intake in dogs at a dose 15 mg/kg at 2 hour after dosing for the last 3 days; type: functional, Canis lupus familiaris; summary of the method: as §2
Rattus norvegicus [6] = species: Rattus norvegicus; assay: Compound was found to have no effect on the release or uptake of dopamine at in rat brain synaptosomes; Inactive; type: functional
Rattus norvegicus [7] = species: Rattus norvegicus; assay: Compound was found to have no effect on the release or uptake of noradrenaline at in rat brain synaptosomes; Inactive; type: functional
Rattus norvegicus [8] = species: Rattus norvegicus; assay: Compound was found to have no effect on the release or uptake of serotonin at in rat brain synaptosomes; Inactive; type: functional
Canis familiaris [9] = assay: Compound was evaluated for mean increase in food intake in dogs at 1 hour after oral administration at a dose 10 mg/kg; type: functional, Canis lupus familiaris; summary of the method: as §1
Canis familiaris [10] = assay: Compound was evaluated for mean increase in food intake in dogs after oral administration at a dose 3 mg/kg; type: functional, Canis lupus familiaris
Canis familiaris [11] = assay: Compound was evaluated for mean reduction in food intake in three dogs at a dose 3 mg/kg orally for 3 weeks at 2 hour after dosing for the first 3 days; type: functional, Canis lupus familiaris; details: route oral; summary of the method: as §2

Molecule `Cl.c1ccc(COC[C@H]2COCCN2)cc1` has an ED50 (Canis familiaris [1]) of 12 mg/kg, a Reduction (Canis familiaris [2]) of 47% and a Reduction (Canis familiaris [3]) of 51%. For the same molecule, the Reduction (Canis familiaris [4]) was 53%, the Reduction (Canis familiaris [5]) was 56% and the IC50 (Rattus norvegicus [6]) was greater than 10 µM. The IC50 (Rattus norvegicus [7]) was greater than 10 µM and the IC50 (Rattus norvegicus [8]) was greater than 10 µM.
`Cl.c1ccc(COC[C@@H]2COCCN2)cc1` gave an Increase (Canis familiaris [9]) of 13%.
Work on `CCN(CC)C(C)C(=O)c1ccccc1.Cl` (configuration not stated) [DIETHYLPROPION HYDROCHLORIDE] yielded an ED50 (Canis familiaris [1]) of 2 mg/kg, an Increase (Canis familiaris [10]) of 5% and a Reduction (Canis familiaris [11]) of 86%.

— ChEMBL document CHEMBL1123318, “(S)-3-[(benzyloxy)methyl]morpholine hydrochloride: a nonstimulant appetite suppressant without conventional neurotransmitter releasing properties” (J Med Chem, 1986)
